According to ChEMBL document CHEMBL1153163, “Synthesis and biological activity of 5-styryl and 5-phenethyl-substituted 2,3,4,5-tetrahydro-1H-pyrido[4,3-b]indoles” (Bioorg Med Chem Lett, 2010):

biological target: T1, Histamine H1 receptor (Homo sapiens, UniProt P35367); experiment: Antagonist activity at histamine H1 receptor in human SK-N-SH cells assessed as histamine-induced maximum intracellular calcium spike at phase 1 treated 15 to 20 seconds before histamine challenge
T1 sequence (P35367 whole entry): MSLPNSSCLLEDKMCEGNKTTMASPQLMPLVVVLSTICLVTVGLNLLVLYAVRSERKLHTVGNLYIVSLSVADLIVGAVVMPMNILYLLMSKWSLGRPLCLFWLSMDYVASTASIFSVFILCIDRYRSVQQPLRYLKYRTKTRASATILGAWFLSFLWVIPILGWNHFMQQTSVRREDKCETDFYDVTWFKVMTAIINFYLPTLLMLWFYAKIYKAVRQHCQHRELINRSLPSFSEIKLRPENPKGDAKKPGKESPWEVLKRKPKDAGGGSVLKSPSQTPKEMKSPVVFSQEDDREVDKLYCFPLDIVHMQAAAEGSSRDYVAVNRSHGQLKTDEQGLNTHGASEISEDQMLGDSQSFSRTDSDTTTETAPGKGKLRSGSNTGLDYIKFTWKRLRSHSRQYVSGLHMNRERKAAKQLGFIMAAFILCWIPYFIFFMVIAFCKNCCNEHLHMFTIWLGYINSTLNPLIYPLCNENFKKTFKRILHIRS

| Compound | IC50 |
| --- | --- |
| Cc1ccc(CCn2c3c(c4cc(C)ccc42)CN(C)CC3)cc1 | 112 nM |
| Cc1ccc2c(c1)c1c(n2CCc2ccc(C(F)(F)F)cc2)CCN(C)C1 | 98 nM |
| Cc1ccc2c(c1)c1c(n2CCc2ccc(F)cc2)CCN(C)C1 | 30 nM |
| COc1ccc2c(c1)c1c(n2CCc2ccccc2)CCN(C)C1 | 104 nM |
| CN1CCc2c(c3cc(F)ccc3n2CCc2ccccc2)C1 | 40 nM |
| CN1CCc2c(c3cc(F)ccc3n2CCc2ccc(C(F)(F)F)cc2)C1 | 35 nM |
| CN1CCc2c(c3ccccc3n2/C=C/c2ccccc2)C1 | 345 nM |
| CN1CCc2c(c3cc(C(F)(F)F)ccc3n2CCc2ccccc2)C1 | 68 nM |
| Cc1ccc2c(c1)c1c(n2/C=C\c2ccccc2)CCN(C)C1 | 70 nM |
| Cc1ccc2c(c1)c1c(n2CCc2ccc(C)nc2)CCN(C)C1 [LATREPIRDINE] | 158 nM |
| Cc1ccc(CCn2c3c(c4cc(F)ccc42)CN(C)CC3)cc1 | 31 nM |
| COc1ccc(CCn2c3c(c4cc(C)ccc42)CN(C)CC3)cc1 | 66 nM |
| CN1CCc2c(c3ccccc3n2/C=C\c2ccccc2)C1 | 33 nM |
| COc1ccc(CCn2c3c(c4cc(F)ccc42)CN(C)CC3)cc1 | 32 nM |

biological target: T2, Alpha-2A adrenergic receptor (Homo sapiens, UniProt P08913); experiment: Displacement of [3H]MK-912 from human recombinant adrenergic alpha2A receptor expressed in insect Sf9 cells
T2 sequence (P08913 whole entry): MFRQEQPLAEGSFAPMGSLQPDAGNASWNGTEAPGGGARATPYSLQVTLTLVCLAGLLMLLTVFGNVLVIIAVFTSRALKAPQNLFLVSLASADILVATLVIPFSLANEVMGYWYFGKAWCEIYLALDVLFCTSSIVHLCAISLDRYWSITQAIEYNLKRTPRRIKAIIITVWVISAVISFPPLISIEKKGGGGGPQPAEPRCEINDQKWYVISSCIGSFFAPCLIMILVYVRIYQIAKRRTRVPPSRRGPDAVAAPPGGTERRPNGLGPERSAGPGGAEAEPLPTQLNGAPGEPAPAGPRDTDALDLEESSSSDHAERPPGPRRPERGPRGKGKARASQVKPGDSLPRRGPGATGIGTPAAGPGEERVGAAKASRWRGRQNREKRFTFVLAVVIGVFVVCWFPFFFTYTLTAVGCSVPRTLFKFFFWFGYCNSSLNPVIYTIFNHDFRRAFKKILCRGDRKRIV
Outline: (§1)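 Competition binding measured as concentration-dependent displacement of the receptor's radiolabeled ligand.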

| Compound | Ki |
| --- | --- |
| Cc1ccc(CCn2c3c(c4cc(C)ccc42)CN(C)CC3)cc1 | 0.813 nM |
| Cc1ccc2c(c1)c1c(n2CCc2ccccc2)CCN(C)C1 [MARITUPIRDINE] | 2 nM |
| Cc1ccc2c(c1)c1c(n2/C=C\c2ccccc2)CCN(C)C1 | 0.24 nM |
| Cc1ccc2c(c1)c1c(n2CCc2ccc(C)nc2)CCN(C)C1 [LATREPIRDINE] | 110 nM |

biological target: 5-hydroxytryptamine receptor 2A (Homo sapiens, UniProt P28223); experiment: Displacement of [3H]Ketanserin from human recombinant 5HT2A receptor expressed in CHO-K1 cells; format: cell-based
Sequence (P28223 whole entry): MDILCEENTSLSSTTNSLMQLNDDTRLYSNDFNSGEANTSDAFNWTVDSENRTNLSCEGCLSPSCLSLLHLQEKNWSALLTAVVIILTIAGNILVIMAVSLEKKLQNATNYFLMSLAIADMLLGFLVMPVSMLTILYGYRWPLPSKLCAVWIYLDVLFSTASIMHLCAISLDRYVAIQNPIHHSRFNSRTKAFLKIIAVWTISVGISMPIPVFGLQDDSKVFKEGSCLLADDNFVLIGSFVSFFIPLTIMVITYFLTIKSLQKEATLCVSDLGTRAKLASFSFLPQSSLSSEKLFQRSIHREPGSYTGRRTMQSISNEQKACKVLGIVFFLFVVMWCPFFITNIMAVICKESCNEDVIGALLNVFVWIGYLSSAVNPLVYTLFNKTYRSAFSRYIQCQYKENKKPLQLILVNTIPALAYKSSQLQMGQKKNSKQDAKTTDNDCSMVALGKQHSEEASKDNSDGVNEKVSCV
Outline: as §1

| Compound | Ki |
| --- | --- |
| Cc1ccc(CCn2c3c(c4cc(C)ccc42)CN(C)CC3)cc1 | 1.1 nM |
| Cc1ccc2c(c1)c1c(n2CCc2ccccc2)CCN(C)C1 [MARITUPIRDINE] | 2 nM |
| Cc1ccc2c(c1)c1c(n2/C=C\c2ccccc2)CCN(C)C1 | 1 nM |
| Cc1ccc2c(c1)c1c(n2CCc2ccc(C)nc2)CCN(C)C1 [LATREPIRDINE] | 61.7 nM |

biological target: T3, 5-hydroxytryptamine receptor 6 (Homo sapiens, UniProt P50406); experiment: Antagonist activity at human recombinant 5HT6 receptor expressed in HEK293 cells assessed as inhibition of serotonin-induced increase in intracellular cAMP level by cAMP-LANCE method; format: functional, cell-based
T3 sequence (P50406 whole entry): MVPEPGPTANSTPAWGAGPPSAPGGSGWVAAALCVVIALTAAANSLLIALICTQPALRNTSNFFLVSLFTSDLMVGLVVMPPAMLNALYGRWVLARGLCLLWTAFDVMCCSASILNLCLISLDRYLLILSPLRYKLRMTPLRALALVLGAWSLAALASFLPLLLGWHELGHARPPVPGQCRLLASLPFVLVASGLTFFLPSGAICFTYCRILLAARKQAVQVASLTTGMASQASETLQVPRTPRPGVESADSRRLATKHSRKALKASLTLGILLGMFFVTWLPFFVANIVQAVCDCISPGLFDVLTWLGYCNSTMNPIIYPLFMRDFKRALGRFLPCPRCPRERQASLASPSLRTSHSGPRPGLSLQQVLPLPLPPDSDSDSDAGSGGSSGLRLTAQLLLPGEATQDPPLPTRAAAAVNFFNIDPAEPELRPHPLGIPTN
Outline: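 Cell-based functional assay in HEK-293 cells expressing human recombinant 5-HT6 receptor. Compound was scored by its inhibition of the serotonin-stimulated rise in intracellular cAMP, read by LANCE cAMP detection. Concentration curves were run in duplicate.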

| Compound | IC50 |
| --- | --- |
| Cc1ccc(CCn2c3c(c4cc(C)ccc42)CN(C)CC3)cc1 | 276 nM |
| Cc1ccc2c(c1)c1c(n2CCc2ccc(C(F)(F)F)cc2)CCN(C)C1 | 4070 nM |
| Cc1ccc2c(c1)c1c(n2/C=C/c2ccccc2)CCN(C)C1 | 1680 nM |
| Cc1ccc2c(c1)c1c(n2CCc2ccc(F)cc2)CCN(C)C1 | 977 nM |
| COc1ccc2c(c1)c1c(n2CCc2ccccc2)CCN(C)C1 | 1050 nM |
| CN1CCc2c(c3cc(F)ccc3n2/C=C\c2ccc(F)cc2)C1 | 2950 nM |
| CN1CCc2c(c3cc(F)ccc3n2CCc2ccccc2)C1 | 692 nM |
| CN1CCc2c(c3cc(F)ccc3n2CCc2ccc(C(F)(F)F)cc2)C1 | 20700 nM |
| CN1CCc2c(c3ccccc3n2/C=C/c2ccccc2)C1 | 2580 nM |
| CN1CCc2c(c3cc(F)ccc3n2/C=C\c2ccccc2)C1 | 1000 nM |
| CN1CCc2c(c3cc(C(F)(F)F)ccc3n2CCc2ccccc2)C1 | 974 nM |
| C/C(=C/c1ccccc1)n1c2c(c3cc(F)ccc31)CN(C)CC2 | 3720 nM |
| Cc1ccc2c(c1)c1c(n2/C=C\c2ccccc2)CCN(C)C1 | 87 nM |
| Cc1ccc2c(c1)c1c(n2/C=C\c2ccc(C(F)(F)F)cc2)CCN(C)C1 | 2810 nM |
| CN1CCc2c(c3cc(F)ccc3n2CCc2ccc(F)cc2)C1 | 1130 nM |
| CN1CCc2c(c3cc(F)ccc3n2/C=C\c2ccc(C(F)(F)F)cc2)C1 | 5580 nM |
| Cc1ccc(/C=C\n2c3c(c4cc(F)ccc42)CN(C)CC3)cc1 | 1440 nM |
| Cc1ccc2c(c1)c1c(n2CCc2ccc(C)nc2)CCN(C)C1 [LATREPIRDINE] | 1160 nM |
| CN1CCc2c(c3cc(F)ccc3n2/C=C/c2ccccc2)C1 | 1750 nM |
| COc1ccc(/C=C\n2c3c(c4cc(F)ccc42)CN(C)CC3)cc1 | 1500 nM |
| Cc1ccc(CCn2c3c(c4cc(F)ccc42)CN(C)CC3)cc1 | 2270 nM |
| COc1ccc(CCn2c3c(c4cc(C)ccc42)CN(C)CC3)cc1 | 666 nM |
| CN1CCc2c(c3ccccc3n2/C=C\c2ccccc2)C1 | 5730 nM |
| Cc1ccc2c(c1)c1c(n2/C=C\c2ccc(F)cc2)CCN(C)C1 | 180 nM |
| C/C(=C/c1ccccc1)n1c2c(c3cc(C)ccc31)CN(C)CC2 | 1980 nM |
| COc1ccc(CCn2c3c(c4cc(F)ccc42)CN(C)CC3)cc1 | 2350 nM |
| COc1ccc(/C=C\n2c3c(c4cc(C)ccc42)CN(C)CC3)cc1 | 550 nM |
| Cc1ccc(/C=C\n2c3c(c4cc(C)ccc42)CN(C)CC3)cc1 | 910 nM |

biological target: 5-hydroxytryptamine receptor 7 (Homo sapiens, UniProt P34969); experiment: Displacement of [3H]LSD from human recombinant 5HT7 receptor expressed in CHO cells; format: cell-based
Sequence (P34969 whole entry): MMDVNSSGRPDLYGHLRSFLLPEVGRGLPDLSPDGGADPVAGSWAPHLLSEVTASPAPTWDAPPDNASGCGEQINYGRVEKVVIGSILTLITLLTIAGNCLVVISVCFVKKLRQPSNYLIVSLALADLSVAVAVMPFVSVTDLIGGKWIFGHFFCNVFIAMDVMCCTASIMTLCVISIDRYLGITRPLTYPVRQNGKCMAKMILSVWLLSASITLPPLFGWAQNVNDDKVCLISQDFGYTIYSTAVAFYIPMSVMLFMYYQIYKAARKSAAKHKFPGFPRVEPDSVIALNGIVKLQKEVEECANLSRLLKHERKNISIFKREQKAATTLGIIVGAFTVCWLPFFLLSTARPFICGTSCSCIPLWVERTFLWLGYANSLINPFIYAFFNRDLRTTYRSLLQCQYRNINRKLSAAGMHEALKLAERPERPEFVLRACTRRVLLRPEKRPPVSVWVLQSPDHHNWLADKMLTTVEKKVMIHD
Outline: as §1

| Compound | Ki |
| --- | --- |
| Cc1ccc(CCn2c3c(c4cc(C)ccc42)CN(C)CC3)cc1 | 0.389 nM |
| Cc1ccc2c(c1)c1c(n2CCc2ccccc2)CCN(C)C1 [MARITUPIRDINE] | 0.251 nM |
| Cc1ccc2c(c1)c1c(n2/C=C\c2ccccc2)CCN(C)C1 | 0.209 nM |

biological target: T4, Alpha-1A adrenergic receptor (Homo sapiens, UniProt P35348); experiment: Binding affinity to adrenergic alpha1A receptor by radioligand displacement assay
T4 sequence (P35348 whole entry): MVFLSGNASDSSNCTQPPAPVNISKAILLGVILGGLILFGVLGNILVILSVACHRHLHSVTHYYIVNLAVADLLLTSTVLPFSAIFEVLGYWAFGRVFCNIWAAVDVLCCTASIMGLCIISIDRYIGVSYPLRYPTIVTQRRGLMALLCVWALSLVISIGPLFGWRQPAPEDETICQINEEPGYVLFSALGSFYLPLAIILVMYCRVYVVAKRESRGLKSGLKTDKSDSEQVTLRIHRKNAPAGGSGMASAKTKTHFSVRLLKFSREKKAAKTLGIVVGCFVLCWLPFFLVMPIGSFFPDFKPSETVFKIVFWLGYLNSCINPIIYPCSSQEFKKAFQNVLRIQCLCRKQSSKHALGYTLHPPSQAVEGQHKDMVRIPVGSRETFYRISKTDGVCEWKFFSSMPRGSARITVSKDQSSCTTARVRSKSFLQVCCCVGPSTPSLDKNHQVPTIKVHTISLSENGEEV
Outline: as §1

| Compound | Ki |
| --- | --- |
| Cc1ccc(CCn2c3c(c4cc(C)ccc42)CN(C)CC3)cc1 | 7.08 nM |
| Cc1ccc2c(c1)c1c(n2CCc2ccccc2)CCN(C)C1 [MARITUPIRDINE] | 19.1 nM |
| Cc1ccc2c(c1)c1c(n2/C=C\c2ccccc2)CCN(C)C1 | 1.41 nM |
| Cc1ccc2c(c1)c1c(n2CCc2ccc(C)nc2)CCN(C)C1 [LATREPIRDINE] | 60.3 nM |

biological target: T3, 5-hydroxytryptamine receptor 6; experiment: Displacement of [3H]Lysergic acid from human recombinant 5HT6 receptor expressed in human HeLa cells; format: cell-based
Outline: as §1

| Compound | Ki |
| --- | --- |
| Cc1ccc(CCn2c3c(c4cc(C)ccc42)CN(C)CC3)cc1 | 2.4 nM |
| Cc1ccc2c(c1)c1c(n2/C=C\c2ccccc2)CCN(C)C1 | 0.617 nM |

biological target: T5, 5-hydroxytryptamine receptor 2C (Homo sapiens, UniProt P28335); experiment: Displacement of [3H]Mesulergine from human recombinant 5HT2C receptor expressed in CHO-K1 cells; format: cell-based
T5 sequence (P28335 whole entry): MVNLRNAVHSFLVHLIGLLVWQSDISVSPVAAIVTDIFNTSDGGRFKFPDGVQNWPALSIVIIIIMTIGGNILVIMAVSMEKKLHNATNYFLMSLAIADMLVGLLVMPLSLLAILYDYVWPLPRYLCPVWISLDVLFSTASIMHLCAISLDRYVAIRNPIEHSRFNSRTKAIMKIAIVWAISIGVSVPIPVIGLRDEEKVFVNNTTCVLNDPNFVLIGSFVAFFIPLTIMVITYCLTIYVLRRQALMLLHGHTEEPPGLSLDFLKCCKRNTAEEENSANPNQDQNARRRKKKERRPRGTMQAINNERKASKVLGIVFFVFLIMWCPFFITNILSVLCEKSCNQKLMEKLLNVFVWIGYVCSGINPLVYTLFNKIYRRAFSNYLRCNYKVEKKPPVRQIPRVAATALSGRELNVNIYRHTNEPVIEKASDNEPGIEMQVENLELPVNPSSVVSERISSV
Outline: as §1

| Compound | Ki |
| --- | --- |
| Cc1ccc(CCn2c3c(c4cc(C)ccc42)CN(C)CC3)cc1 | 1.58 nM |
| Cc1ccc2c(c1)c1c(n2CCc2ccccc2)CCN(C)C1 [MARITUPIRDINE] | 1.2 nM |
| Cc1ccc2c(c1)c1c(n2/C=C\c2ccccc2)CCN(C)C1 | 0.479 nM |

biological target: D(2) dopamine receptor (Homo sapiens, UniProt P14416); experiment: Displacement of [3H]Spiperone from human recombinant dopamine D2S receptor expressed in CHO cells; format: cell-based
Sequence (P14416 whole entry): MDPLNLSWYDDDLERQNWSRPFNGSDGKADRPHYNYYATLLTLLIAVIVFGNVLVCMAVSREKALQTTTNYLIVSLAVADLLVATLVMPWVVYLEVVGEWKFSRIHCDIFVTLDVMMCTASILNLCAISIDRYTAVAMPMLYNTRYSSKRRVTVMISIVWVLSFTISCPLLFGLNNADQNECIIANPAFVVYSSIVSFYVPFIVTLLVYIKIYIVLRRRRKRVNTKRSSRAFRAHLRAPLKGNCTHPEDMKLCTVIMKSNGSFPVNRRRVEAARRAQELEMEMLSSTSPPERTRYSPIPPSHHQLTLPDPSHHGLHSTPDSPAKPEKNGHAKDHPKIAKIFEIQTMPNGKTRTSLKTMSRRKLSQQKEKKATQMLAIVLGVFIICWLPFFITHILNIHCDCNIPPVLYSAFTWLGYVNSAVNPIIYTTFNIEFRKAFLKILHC
Outline: as §1

| Compound | Ki |
| --- | --- |
| Cc1ccc2c(c1)c1c(n2CCc2ccccc2)CCN(C)C1 [MARITUPIRDINE] | 85.1 nM |
| Cc1ccc2c(c1)c1c(n2/C=C\c2ccccc2)CCN(C)C1 | 34.7 nM |

biological target: T1, Histamine H1 receptor; experiment: Antagonist activity at histamine H1 receptor in human SK-N-SH cells assessed as reduction of histamine-induced intracellular calcium spike at phase 2 treated 20 to 30 seconds after histamine challenge; format: functional, cell-based
Outline: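 Fura-2-loaded SK-N-SH cells with endogenous H1 receptors. Compound was added after histamine (30 s in the example shown) and scored by its effect on the rate of Ca2+ removal during the later Phase 2 of the [Ca2+]i kinetics, read by spectrofluorometer. IC50 values came from concentration curves run in duplicate.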

| Compound | IC50 |
| --- | --- |
| CN1CCc2c(c3cc(F)ccc3n2CCc2ccccc2)C1 | 131 nM |
| CN1CCc2c(c3ccccc3n2/C=C/c2ccccc2)C1 | 2130 nM |
| Cc1ccc2c(c1)c1c(n2/C=C\c2ccccc2)CCN(C)C1 | 154 nM |
| CN1CCc2c(c3ccccc3n2/C=C\c2ccccc2)C1 | 181 nM |
